The nature of assay [1]: Percent fluorescence of the ethidium bromide-DNA complex. The method, boiled down:
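Ethidium displacement: ethidium bromide 3 µM and calf thymus DNA 20 µM in Hepes 2 mM, EDTA 10 µM, NaCl 9.4 mM, pH 7.0; drug 10 µM. Excitation 564 nm filter, emission 595 nm. Fluorescence with drug as % of drug-free control; mean ± SE of three experiments.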

The nature of assay [2]: Inhibition of KB cell growth in vitro. It counts as functional, cell-based. The note with it: Homo sapiens. The method, boiled down: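 KB clonal cells in Eagle's MEM with 10% calf serum, 37 °C, 5% CO2; seeded 2100 cells/cm², medium changed at 24 h, then graded drug 0.3–100 µg/mL for 48 h, duplicate dishes per concentration. Cells trypsinized and counted by Coulter counter; IC50 from log concentration vs growth rate (% of control).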

The test system of assay [3] is DNA topoisomerase II (Bos taurus). Kind of assay: Activity of the topoisomerase II dependent DNA cleavage; Inactive.
The subject of assay [4] is P388. Kind of assay: Median survival time per control mice with leukemia P388 at 400 mg/kg dose injected a dose of 400 mg/kg. The note with it: Mus musculus. It counts as functional, organism-based. The method, boiled down:
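CD2F1 mice (six per group) given 10⁶ P388 cells ip; drug in 0.9% NaCl with a drop of Tween 80, ip on days 1 and 5. Activity as % T/C of median survival time, treated vs control.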

Assay [5] deals with P388. The assay is described as follows: Median survival time per control mice with leukemia P388 at 40 mg/kg dose injected intraperitoneally. It counts as functional, Mus musculus. The conditions noted are these: route intraperitoneal. In short, it runs like this: (§1)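 CD2F1 mice (six per group) implanted ip with 10⁶ P388 leukemia cells. Drug dissolved in 0.9% NaCl with a drop of Tween 80, given ip once daily on days 1 and 5. % T/C = median survival time treated/control × 100.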

Assay [6] relates to P388. The assay is described as follows: Median survival time per control mice with leukemia P388 at 10 mg/kg dose injected intraperitoneally. It counts as functional, Mus musculus. The note with it: route intraperitoneal. In short, it runs like this:
as §1

Assay [7] deals with P388. The assay is described as follows: Median survival time per control mice with leukemia P388 at 20 mg/kg dose injected intraperitoneally. It counts as functional, Mus musculus. The note with it: route intraperitoneal. The method, boiled down: as §1
The test system of assay [8] is DNA topoisomerase II (Bos taurus). Kind of assay: Activity of the topoisomerase II dependent DNA cleavage; (-) = Inactive.
Assay [9] concerns P388. The assay is described as follows: Median survival time per control mice with leukemia P388 at 50 mg/kg dose injected intraperitoneally. The class given is functional, Mus musculus. The conditions noted are these: route intraperitoneal. In short, it runs like this: as §1
Assay [10] relates to P388. Kind of assay: Median survival time per control mice with leukemia P388 at 25 mg/kg dose injected intraperitoneally. The note with it: route intraperitoneal. The class given is functional, Mus musculus. In short, it runs like this: as §1
The test system of assay [11] is P388. Kind of assay: Median survival time per control mice with leukemia P388 at 12.5 mg/kg dose injected intraperitoneally. The class given is functional, Mus musculus. The note with it: route intraperitoneal. In short, it runs like this: as §1
Assay [12] can be described thus: Median survival time per control animal with colon 38 carcinoma cells at 6.3 mg/kg dose injected intraperitoneally on day 1,8,15,22. The conditions noted are these: route intraperitoneal. The class given is functional, Mus musculus. In short, it runs like this:
(§2)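 Colon 38 inoculated sc as a 1 × 1 × 1 mm³ fragment into B6D2F1 mice; drug dosed ip on days 1, 8, 15 and 22. Result expressed as % T/C of median survival time, treated versus control.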

Assay [13] has as its system B16. Kind of assay: Median survival time per control animal with B16 cells at 6.3 mg/kg dose injected intraperitoneally on day 1,5,8. The class given is functional, Mus musculus. The conditions noted are these: route intraperitoneal. In short, it runs like this:
(§3)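 Female-unspecified B6D2F1 mice inoculated ip with 0.5 mL of 10% homogenate (Hank's saline) of subcutaneous B16 melanoma. Drug given ip on days 1, 5 and 8. % T/C = median survival time of treated over control group.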

In assay [14] the test system is M5076. The assay is described as follows: Median survival time per control animal with M5076 cells at 50 mg/kg dose injected intraperitoneally on day 1,5,9. It counts as functional, Mus musculus. The note with it: route intraperitoneal. The method, boiled down: (§4)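 B6D2F1 mice inoculated ip with 10⁶ M5076 fibrosarcoma cells; drug given ip on days 1, 5 and 9. Activity read as % T/C, ratio of median survival time of treated to control group.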

For assay [15], the system named is B16. Kind of assay: Median survival time per control animal with B16 cells at 25 mg/kg dose injected intraperitoneally on day 1,5,8. The class given is functional, Mus musculus. The note with it: route intraperitoneal. In short, it runs like this:
as §3

The subject of assay [16] is DNA topoisomerase II (Bos taurus). The assay is described as follows: Activity of the topoisomerase II dependent DNA cleavage; Active.
The nature of assay [17]: Median survival time per control animal with colon 38 carcinoma cells at 12.5 mg/kg dose injected intraperitoneally on day 1,8,15,22. It counts as functional, Mus musculus. The note with it: route intraperitoneal. In short, it runs like this:
as §2

Assay [18] deals with M5076. Kind of assay: Median survival time per control animal with M5076 cells at 3.1 mg/kg dose injected intraperitoneally on day 1,5,9. The class given is functional, Mus musculus. The note with it: route intraperitoneal. In short, it runs like this: as §4
Assay [19] relates to M5076. Kind of assay: Median survival time per control animal with M5076 cells at 25 mg/kg dose injected intraperitoneally on day 1,5,9. It counts as functional, Mus musculus. The note with it: route intraperitoneal. The method, boiled down: as §4
For assay [20], the system named is P388. Kind of assay: Median survival time per control mice with leukemia P388 at 400 mg/kg dose injected intraperitoneally. The note with it: route intraperitoneal. It counts as functional, Mus musculus. In short, it runs like this:
as §1

Assay [21] relates to P388. The assay is described as follows: Median survival time per control mice with leukemia P388 at 100 mg/kg dose injected intraperitoneally. It counts as functional, Mus musculus. The conditions noted are these: route intraperitoneal. In short, it runs like this: as §1
The subject of assay [22] is M5076. Kind of assay: Median survival time per control animal with M5076 cells at 6.3 mg/kg dose injected intraperitoneally on day 1,5,9. It counts as functional, Mus musculus. The note with it: route intraperitoneal. In short, it runs like this:
as §4

A short description of assay [23]: Median survival time per control animal with colon 38 carcinoma cells at 35 mg/kg dose injected intraperitoneally on day 1,8,15,22. The class given is functional, Mus musculus. The conditions noted are these: route intraperitoneal. In short, it runs like this: as §2
Assay [24] is described as follows: Median survival time per control animal with colon 38 carcinoma cells at 25 mg/kg dose injected intraperitoneally on day 1,8,15,22. The class given is functional, Mus musculus. The conditions noted are these: route intraperitoneal. In short, it runs like this: as §2
Assay [25] relates to B16. Kind of assay: Median survival time per control animal with B16 cells at 12.5 mg/kg dose injected intraperitoneally on day 1,5,8. The class given is functional, Mus musculus. The note with it: route intraperitoneal. In short, it runs like this:
as §3

For assay [26], the system named is P388. Kind of assay: Median survival time per control mice with leukemia P388 at 200 mg/kg dose injected intraperitoneally. The class given is functional, Mus musculus. The conditions noted are these: route intraperitoneal. In short, it runs like this: as §1
Assay [27] relates to M5076. Kind of assay: Median survival time per control animal with M5076 cells at 12.5 mg/kg dose injected intraperitoneally on day 1,5,9. The note with it: route intraperitoneal. It counts as functional, Mus musculus. The method, boiled down:
as §4

The test system of assay [28] is DNA topoisomerase 1 (Bos taurus). The assay is described as follows: Unwinding of DNA observed in a reaction mixture containing PBR322 DNA dimer, calf thymus DNA topoisomerase I, and the drug; ++ = unwinding was observed at 25 ug/mL.
The test system is the same in assay [29]. Kind of assay: Unwinding of DNA observed in a reaction mixture containing PBR322 DNA dimer, calf thymus DNA topoisomerase I, and the drug; + = unwinding was observed at 100 ug/mL.

The source of these data is ChEMBL document CHEMBL1124690, “Synthesis and antitumor activity of fused tetracyclic quinoline derivatives. 1” (J Med Chem, 1989).

By IC50 is commonly meant the concentration at which inhibition is half-maximal. A lower IC50 goes with greater potency in that assay. In general, T/C refers to the result in the treated group divided by that in the control group, in per cent.

Converted amounts (≈) assume the structure as drawn. The source made the active and inactive calls. No cut-off for these calls is given here.

`COc1cc(NS(C)(=O)=O)ccc1Nc1c2c(nc3ccccc13)CCCC2`: in assay [1], the Fluoroscence came out at 93.3%. In [2], this compound returned an IC50 of 41 µg/mL (≈ 103 µM). For the same compound, in [3], the result was inactive. Besides, the T/C result with P388 [4] was “inactive”.
Compound `CN(C)CCCNc1c2c(nc3ccccc13)CCN(C)C2` yielded a half-maximal inhibitory concentration (IC50) in assay [2] of 14 µg/mL (≈ 46.9 µM). Moreover, the T/C result in the assay on P388 [4] was “inactive”.
`COc1cc(NS(C)(=O)=O)ccc1Nc1c2c(nc3ccccc13)CCSC2` registered a Fluoroscence in assay [1] of 106%. In [2], the IC50 amounted to 46 µg/mL (≈ 111 µM). Also, the T/C result in the assay with P388 [4] was “inactive”.
With `CN(C)CCCNc1c2c(nc3ccccc13)CCCC2`, the Fluoroscence in assay [1] was determined as 82%. The compound also registered an IC50 in [2] of 1.3 µg/mL (≈ 4.59 µM). The T/C result in the assay with P388 [4] is “inactive”.
`COc1cc(NS(C)(=O)=O)ccc1Nc1c2ccccc2nc2ccccc12` [AMSACRINE] displayed a Fluoroscence in assay [1] of 63.7%. Moreover, the T/C in the assay on P388 [5] was 223%; with P388 [6] it was 174%; in the assay on P388 [7] it was 198%. In [2], this compound yielded an IC50 of less than 0.3 µg/mL.
Turning to `COc1cc(NS(C)(=O)=O)ccc1Nc1c2c(nc3ccccc13)-c1ccccc1C2C` (centres undefined), the Fluoroscence in assay [1] was found to be 95.3%. The IC50 in assay [2] worked out at 15 µg/mL (≈ 33.7 µM). Also, in [3], the result was inactive. In the assay on P388 [4], the T/C entry was “inactive”.
`CN(C)CCCNc1c2c(nc3ccccc13)-c1ccccc1C2` showed a Fluoroscence in [1] of 5.45%. Further, the result in assay [8] was inactive. In assay [2], the IC50 was less than 0.3 µg/mL. Further, the T/C in the assay on P388 [9] stood at 101%; with P388 [10], 88%; in the assay on P388 [11] it was 110%.
Compound `COc1cc(NS(C)(=O)=O)ccc1Nc1c2c(nc3ccccc13)-c1ccccc1C2` displayed a Fluoroscence in [1] of 67.6%. Besides, the T/C in [12] was 111%; with B16 [13] it was 184%; in the assay on M5076 [14], 92%; in the assay with B16 [15], 211%; in [17], 133%; in the assay with M5076 [18], 193%. For the same compound, the T/C with M5076 [19] was found to be 111%; with P388 [20] it was 0%; in the assay on P388 [21], 80%; in the assay on P388 [9] it was 240%; with M5076 [22] it was 158%; in assay [23], 150%. Moreover, the T/C is listed as 217% in the assay on P388 [10]; 138% in assay [24]; 223% in the assay with B16 [25]; 166% in the assay on P388 [11]; 60% in the assay on P388 [26]; 184% with M5076 [27]. The same compound registered an IC50 in assay [2] of less than 0.3 µg/mL. Further, in assay [16], the result was Active.
`COc1cc(NS(C)(=O)=O)ccc1Nc1c2ccccc2nc2c1sc1ccccc12`: the Fluoroscence in assay [1] came out at 79.3%. The same compound registered an IC50 in assay [2] of less than 0.3 µg/mL. Further, the outcome in assay [16] was Active. Further, the T/C in the assay on P388 [20] is on record as 252%; in the assay with P388 [21] it was 166%; with P388 [9] it was 170%; in the assay on P388 [10], 170%; in the assay on P388 [11], 138%; in the assay on P388 [26] it was 238%. Also, the Unwinding result in assay [28] is reported as “unwinding was observed at 25 ug/mL”.
As to `COc1cc(NS(C)(=O)=O)ccc1Nc1c2c(nc3ccccc13)CCN(C)C2`, the Fluoroscence in assay [1] came out at 104%. Also, the IC50 in assay [2] is more than 100 µg/mL. In the assay with P388 [4], the T/C result is “inactive”.
In the case of `COc1cc(NS(C)(=O)=O)ccc1Nc1c2ccccc2nc2c1oc1ccccc12`, the Unwinding result in [29] is given as “unwinding was observed at 100 ug/mL”. In addition, the Fluoroscence in assay [1] was 81.4%. The same compound yielded an IC50 in assay [2] of less than 0.3 µg/mL. Further, the outcome in assay [16] was Active. Besides, the T/C with P388 [20] stood at 248%; in the assay on P388 [21] it was 138%; in the assay with P388 [9], 159%; with P388 [10], 125%; with P388 [11] it was 117%; in the assay with P388 [26] it was 168%.
Regarding `COc1cc(NS(C)(=O)=O)ccc1Nc1c2ccccc2nc2c3ccccc3n(C)c12`, the Fluoroscence in [1] amounted to 93.6%. The compound further yielded a half-maximal inhibitory concentration (IC50) in assay [2] of 3.6 µg/mL (≈ 8.06 µM). Moreover, the T/C entry in the assay on P388 [4] is “inactive”.
